Source: ChEMBL document CHEMBL4308921, “Structure-Activity Relationships of Central Nervous System Penetration by Fatty Acid Amide Hydrolase (FAAH)-Targeted Thyromimetic Prodrugs” (ACS Med Chem Lett, 2019)
Active and inactive are the calls of the source. The rule behind the calls is not given here.

Columns and labels:
[1] = biological target: T1, Fatty-acid amide hydrolase 1 (Homo sapiens, UniProt O00519); test: Prodrug activation in COS7 cells overexpressing human FAAH assessed as FAAH-mediated sobetirome formation by measuring compound hydrolysis rate at 100 uM by LC-MS/MS analysis; type: cell-based
T1 sequence (O00519 whole entry): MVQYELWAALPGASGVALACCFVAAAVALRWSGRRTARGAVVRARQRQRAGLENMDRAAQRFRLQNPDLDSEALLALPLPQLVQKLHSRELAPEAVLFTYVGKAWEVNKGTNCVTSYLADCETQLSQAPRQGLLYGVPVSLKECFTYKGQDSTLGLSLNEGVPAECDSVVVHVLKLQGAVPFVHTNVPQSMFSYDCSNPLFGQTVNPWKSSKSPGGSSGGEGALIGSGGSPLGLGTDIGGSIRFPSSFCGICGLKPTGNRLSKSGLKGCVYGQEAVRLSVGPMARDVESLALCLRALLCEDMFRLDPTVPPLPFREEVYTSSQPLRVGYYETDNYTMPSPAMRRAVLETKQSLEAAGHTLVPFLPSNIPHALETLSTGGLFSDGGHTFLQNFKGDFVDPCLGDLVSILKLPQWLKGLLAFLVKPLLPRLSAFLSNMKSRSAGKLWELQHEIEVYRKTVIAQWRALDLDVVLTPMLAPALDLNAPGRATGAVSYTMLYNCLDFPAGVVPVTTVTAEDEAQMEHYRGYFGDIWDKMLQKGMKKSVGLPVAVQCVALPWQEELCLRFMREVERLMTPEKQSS
Summary of the method: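 Hydrolysis kinetics were measured in homogenate of COS-7 cells overexpressing human FAAH, with prodrug substrate at 100 µM. Rate is given as nmol mg-1 min-1, mean ± SEM, n = 3.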

[2] = Tmax in C57BL/6 mouse brain assessed as sobetirome level at 9.15 umol/kg, iv by LC-MS/MS analysis; type: ADME, organism-based; conditions: in vivo
[3] = biological target: T2, Thyroid hormone receptor alpha (Homo sapiens) (UniProt P10827); test: Agonist activity at human TRalpha treated at 1 hr post FAAH inhibitor PF-3845 treatment and measured after 24 hrs by cell based luciferase reporter gene assay
T2 sequence (whole entry): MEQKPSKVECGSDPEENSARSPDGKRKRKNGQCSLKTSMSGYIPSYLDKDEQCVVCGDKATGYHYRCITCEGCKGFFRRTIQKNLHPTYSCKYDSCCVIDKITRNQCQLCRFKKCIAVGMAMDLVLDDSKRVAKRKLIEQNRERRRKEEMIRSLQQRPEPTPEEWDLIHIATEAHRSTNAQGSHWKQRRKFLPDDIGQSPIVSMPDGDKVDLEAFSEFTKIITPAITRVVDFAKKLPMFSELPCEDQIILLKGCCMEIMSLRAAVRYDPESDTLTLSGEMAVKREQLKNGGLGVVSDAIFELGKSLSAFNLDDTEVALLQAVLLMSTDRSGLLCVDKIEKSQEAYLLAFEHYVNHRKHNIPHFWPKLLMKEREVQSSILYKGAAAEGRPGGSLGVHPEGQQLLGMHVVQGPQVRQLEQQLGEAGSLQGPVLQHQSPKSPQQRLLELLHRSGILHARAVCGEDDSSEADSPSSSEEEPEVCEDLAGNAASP
Summary of the method: (§1)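 A plate-based luciferase reporter assay measured TRα or TRβ activation as dose-response curves, run in the presence of the FAAH inhibitor PF-3845. Data are mean ± SEM, n = 3.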

[4] = Brain to serum permeability coefficient, Kp of the compound in C57BL/6 mouse assessed as sobetirome level at 9.15 umol/kg, po via gavage measured up to 24 hrs by LC-MS/MS analysis; type: ADME, organism-based
[5] = AUC (0 to 24 hrs) in C57BL/6 mouse brain assessed as sobetirome level at 9.15 umol/kg, po via gavage by LC-MS/MS analysis; type: ADME, organism-based; design: dose 9.15 umol/kg, time < 24 hr, route oral; conditions: in vivo
[6] = Oral bioavailability in C57BL/6 mouse at 9.15 umol/kg administered via gavage by LC-MS/MS analysis; type: ADME, organism-based; conditions: in vivo
[7] = Terminal half life in C57BL/6 mouse at 9.15 umol/kg, iv by LC-MS/MS analysis; type: ADME, organism-based; conditions: in vivo, read-out: beta t1/2 (converted)
[8] = Prodrug activation in C57BL/6 mouse serum assessed as FAAH-mediated sobetirome formation at 3.05 umol/kg, ip after 1 hr by LC-MS/MS analysis; type: organism-based; conditions: in vivo
[9] = Prodrug activation in C57BL/6 mouse brain assessed as FAAH-mediated sobetirome formation at 3.05 umol/kg, ip after 1 hr by LC-MS/MS analysis; type: organism-based; conditions: in vivo
[10] = Brain to serum permeability coefficient, Kp of the compound in C57BL/6 mouse assessed as sobetirome level at 3.05 umol/kg, ip after 1 hr by LC-MS/MS analysis; type: ADME, organism-based
[11] = AUC (0 to 24 hrs) in C57BL/6 mouse brain assessed as sobetirome level at 9.15 umol/kg, iv by LC-MS/MS analysis; type: ADME, organism-based; design: dose 9.15 umol/kg, time < 24 hr, route intravenous; conditions: in vivo
[12] = Brain to serum permeability coefficient, Kp of the compound in C57BL/6 mouse assessed as sobetirome level at 9.15 umol/kg, iv measured up to 24 hrs by LC-MS/MS analysis; type: ADME, organism-based
[13] = biological target: T3, Thyroid hormone receptor beta (Homo sapiens) (UniProt P10828); test: Agonist activity at human TRbeta treated at 1 hr post FAAH inhibitor PF-3845 treatment and measured after 24 hrs by cell based luciferase reporter gene assay; summary of the method: as §1
T3 sequence (whole entry): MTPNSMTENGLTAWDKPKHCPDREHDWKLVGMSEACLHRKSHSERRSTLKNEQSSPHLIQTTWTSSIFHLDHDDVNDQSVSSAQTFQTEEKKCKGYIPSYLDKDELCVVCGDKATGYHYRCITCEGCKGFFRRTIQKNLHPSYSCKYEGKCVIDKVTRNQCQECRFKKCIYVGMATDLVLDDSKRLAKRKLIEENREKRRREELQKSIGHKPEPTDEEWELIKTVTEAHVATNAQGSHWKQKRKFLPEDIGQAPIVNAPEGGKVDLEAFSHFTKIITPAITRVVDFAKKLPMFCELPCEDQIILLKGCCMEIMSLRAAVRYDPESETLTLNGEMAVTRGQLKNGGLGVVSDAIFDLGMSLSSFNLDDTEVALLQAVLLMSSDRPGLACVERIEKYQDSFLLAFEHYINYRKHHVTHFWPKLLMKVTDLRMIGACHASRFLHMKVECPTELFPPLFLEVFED

[14] = Tmax in C57BL/6 mouse serum assessed as sobetirome level at 9.15 umol/kg, iv by LC-MS/MS analysis; type: ADME, organism-based; conditions: in vivo
[15] = Clearance in C57BL/6 mouse at 9.15 umol/kg, iv by LC-MS/MS analysis; type: ADME, organism-based; conditions: in vivo

**Q.** With CNC(=O)COc1cc(C)c(Cc2ccc(O)c(C(C)C)c2)c(C)c1 as the molecule, how does the Drug metabolism [1] read?
**A.** Its Drug metabolism is 3.2 nmol/mg/min.

**Q.** What about the Tmax [2] of the same molecule?
**A.** Its Tmax is 0.5 h.

**Q.** And the Activity [3]?
**A.** The Activity was “Active”.

**Q.** And the Kp [4]?
**A.** Its Kp is 0.44.

**Q.** And the AUC [5]?
**A.** Its AUC is 378 ng·h/g.

**Q.** What about the bioavailability [6] of the same molecule?
**A.** Its bioavailability is 19.5%.

**Q.** And the half-life [7]?
**A.** The half-life was 8.8 h.

**Q.** And the Drug uptake [8]?
**A.** Its Drug uptake is 17.2 ng/g.

**Q.** What about the Drug uptake [9] of the same molecule?
**A.** The Drug uptake was 53.1 ng/g.

**Q.** And the Kp [10]?
**A.** The Kp was 3.17.

**Q.** And the AUC [11]?
**A.** Its AUC is 694 ng·h/g.

**Q.** And the Kp [12]?
**A.** The Kp was 0.82.

**Q.** What about the Activity [13] of the same molecule?
**A.** Its Activity is “Active”.

**Q.** What about the Tmax [14] of the same molecule?
**A.** The Tmax was 0.5 h.

**Q.** And the clearance [15]?
**A.** The clearance was 91.7 mL/min/kg.
